Measurements from ChEMBL document CHEMBL1127547, “Synthesis and biological activities of a new set of irreversibly acting 2-(4'-isothiocyanatobenzyl)imidazoline analogs in rat thoracic aorta” (J Med Chem, 1994).
Where “and” joins values, the source holds several entries; their conditions need not be identical. Identical values can stand only once.

Experiments:
Rattus norvegicus [1] = species on record: Rattus norvegicus; assay: Percent of maximal contractile response to compound without phenoxybenzamine pretreatment on rat thoracic aorta strips
Summary of the method: (§1)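 Helically cut thoracic aorta strips from male Sprague-Dawley rats (300–450 g) in a 10-mL water-jacketed bath of physiological salt solution. After 1 h equilibration, strips were primed with 10^-8 M phenylephrine, and a phenylephrine curve (10^-9 to 3×10^-5 M) was run. Cumulative analog curves were read 20–30 min after each addition. Emax is given relative to the 30 μM phenylephrine maximum. Mean ± SEM, n = 4–7.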

Rattus norvegicus [2] = species on record: Rattus norvegicus; assay: Concentration that produces 50% of the maximal response to compound without phenoxybenzamine pretreatment on rat thoracic aorta strips; type: functional; summary of the method: as §1
Rattus norvegicus [3] = species on record: Rattus norvegicus; assay: Concentration that produces 50% of the maximal response to compound in rat thoracic aorta strips; type: functional; summary of the method: as §1
Rattus norvegicus [4] = species on record: Rattus norvegicus; assay: Concentration that produces 50% of the maximal response to compound in rat thoracic aorta strips in the presence of PBZ and IDA; type: functional
Summary of the method: (§2)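 Rat aortic strips were given PBZ for 20 min, then washed out and exposed to idazoxan for 60 min before cumulative analog curves (3×10^-8–10^-4 M). Readings were taken 35–45 min after each addition. Response is expressed as % of the 30 μM phenylephrine maximum. Mean ± SEM, n = 3–4.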

Rattus norvegicus [5] = species on record: Rattus norvegicus; assay: Percent of maximal contractile response to compound in rat thoracic aorta strips in the presence of nifedipine
Summary of the method: (§3)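 Aortic strips were pretreated with nifedipine 10^-6 M for 60 min. The stock was 0.01 M in EtOH, diluted in 0.01 M sodium phosphate, pH 7.4. Cumulative analog curves followed, read 35–45 min after each addition. Emax is expressed relative to the compound alone. Mean ± SEM, n = 3–4; paired comparison.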

Rattus norvegicus [6] = species on record: Rattus norvegicus; assay: Concentration that produces 50% of the maximal response to compound in rat thoracic aorta strips in the presence of nifedipine; type: functional; summary of the method: as §3
Rattus norvegicus [7] = species on record: Rattus norvegicus; assay: Percent of maximal contractile response to compound in rat thoracic aorta strips in the presence of PBZ and IDA; summary of the method: as §2
Rattus norvegicus [8] = species on record: Rattus norvegicus; assay: Concentration that produces 50% of the maximal response to compound with phenoxybenzamine pretreatment on rat thoracic aorta strips; type: functional
Summary of the method: (§4)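 Rat aortic strips (male Sprague-Dawley) were pretreated with phenoxybenzamine 3×10^-6 M for 20 min and washed before cumulative analog curves were run. Responses were taken 20–30 min after each addition. Maximal contraction is expressed relative to 30 μM phenylephrine, obtained before pretreatment. Mean ± SEM, n = 4–7; Student's t test against the untreated control.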

Rattus norvegicus [9] = species on record: Rattus norvegicus; assay: Percent of maximal contractile response to compound in rat thoracic aorta strips; summary of the method: as §1
Rattus norvegicus [10] = species on record: Rattus norvegicus; assay: Percent of maximal contractile response to compound in rat thoracic aorta strips in the presence of PBZ and CIR
Rattus norvegicus [11] = species on record: Rattus norvegicus; assay: Percent of maximal contractile response to compound with phenoxybenzamine pretreatment on rat thoracic aorta strips; summary of the method: as §4
Rattus norvegicus [12] = species on record: Rattus norvegicus; assay: Concentration that produces 50% of the maximal response to compound in rat thoracic aorta strips in the presence of PBZ and CIR; type: functional
Rattus norvegicus [13] = species on record: Rattus norvegicus; assay: Percent of maximal contractile response to compound in rat thoracic aorta strips v
Rattus norvegicus [14] = species on record: Rattus norvegicus; assay: Concentration that produces 50% of the maximal response to compound in rat thoracic aorta strips in the presence of PBZ and IDA
Rattus norvegicus [15] = species on record: Rattus norvegicus; assay: Percent of maximal contractile response to compound in rat thoracic aorta strips in the presence of PBZ and IDA at 1 uM
Summary of the method: (§5)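 Strips were exposed to 30 nM PBZ for 20 min, washed out, then held in idazoxan for 1 h: 0.1 μM or 1 μM. Analog-induced contractions were read 20–30 min after addition and expressed against the 30 μM phenylephrine maximum obtained before treatment.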

Rattus norvegicus [16] = species on record: Rattus norvegicus; assay: Percent of maximal contractile response to compound in rat thoracic aorta strips in the presence of calcium deficient buffer
Summary of the method: (§6)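 Cumulative analog concentration-response curves were run on rat thoracic aorta strips in calcium-deficient PSS. Responses were read 35–45 min after each addition. Emax is relative to the maximal contraction of the compound alone in normal PSS. Mean ± SEM, n = 3–4; paired t test.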

Rattus norvegicus [17] = species on record: Rattus norvegicus; assay: Percent of maximal contractile response to compound in rat thoracic aorta strips in the presence of verapamil
Summary of the method: (§7)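 Verapamil was given for 60 min before cumulative analog curves on rat aortic strips; the methods give 10^-5 M and the table footnote gives 10^-6 M. Responses were read 35–45 min after each addition. Emax is relative to the compound's own maximal contraction without verapamil. Mean ± SEM, n = 3–4.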

Rattus norvegicus [18] = species on record: Rattus norvegicus; assay: Concentration that produces 50% of the maximal response to compound in rat thoracic aorta strips in the presence of PBZ and IDA at 0.1 uM; type: functional; summary of the method: as §5
Rattus norvegicus [19] = species on record: Rattus norvegicus; assay: Concentration that produces 50% of the maximal response to compound in rat thoracic aorta strips in the presence of PBZ and IDA at 1 uM; type: functional; summary of the method: as §5
Rattus norvegicus [20] = species on record: Rattus norvegicus; assay: Concentration that produces 50% of the maximal response to compound in rat thoracic aorta strips in the presence of calcium deficient buffer; type: functional; summary of the method: as §6
Rattus norvegicus [21] = species on record: Rattus norvegicus; assay: Concentration that produces 50% of the maximal response to compound in rat thoracic aorta strips in the presence of verapamil; type: functional; summary of the method: as §7
Rattus norvegicus [22] = species on record: Rattus norvegicus; assay: Percent of maximal contractile response to compound in rat thoracic aorta strips in the presence of PBZ and IDA at 0.1 uM; summary of the method: as §5
Rattus norvegicus [23] = species on record: Rattus norvegicus; assay: Percent of maximal contractile response to compound in rat thoracic aorta strips presence of PBZ and CIR
[24] = Rattus norvegicus, Thoracic aorta
[25] = Rattus norvegicus, Thoracic aorta, read-out: Emax

Structure (SMILES)	Emax (Rattus norvegicus [1]) [%]	EC50 (Rattus norvegicus [2]) [µM]	EC50 (Rattus norvegicus [3]; [24]) [µM]	Emax (Rattus norvegicus [5]) [%]	EC50 (Rattus norvegicus [6]) [µM]	EC50 (Rattus norvegicus [8]) [µM]	Emax (Rattus norvegicus [9]; [25]) [%]	Emax (Rattus norvegicus [10]) [%]	Emax (Rattus norvegicus [11]) [%]	EC50 (Rattus norvegicus [12]) [µM]	also measured
S=C=Nc1ccc(Cc2ncc[nH]2)cc1	70	31	28.6	35	38.9	36	100	102	68	25.5	EC50 (Rattus norvegicus [4]): 40.9 µM; Emax (Rattus norvegicus [7]): 79%
S=C=Nc1ccc(CC2=NCCN2)cc1I	31	10				58			28		
O=C(CCl)Nc1ccc(CC2=NCCN2)cc1	41	116				129			32		
Cc1ccc(CC2=NCCN2)cc1	14	57							5		
S=C=Nc1ccc(OCC2=NCCN2)cc1	108	69	17.2	11	52.1	47	100	117	117	16.4	Emax (Rattus norvegicus [13]): 110%; EC50 (Rattus norvegicus [14]): 16.1 µM
O=C(CI)Nc1ccc(CC2=NCCN2)cc1	25	47							13		
CN(C)CCc1ccc(N=C=S)cc1	98	41	16.8	29	48.5	33	100		113		EC50 (Rattus norvegicus [3]): 16.9 µM and 16.3 µM; Emax (Rattus norvegicus [9]; rat, in vitro): 91% and 94%
Nc1ccc(CC2=NCCN2)cc1	69	3				31			9		
S=C=Nc1ccc(CCC2=NCCN2)cc1	107	29	18.3	21	67	29	100	100	102	14.9	EC50 (Rattus norvegicus [4]): 18.1 µM; Emax (Rattus norvegicus [7]): 114%
S=C=Nc1ccc(CC2=NCCN2)cc1	118	48		42	19.8	52	100		100	43	Emax (Rattus norvegicus [15]): 105%; EC50 (Rattus norvegicus [3]): 45 µM and 5.8 µM; Emax (Rattus norvegicus [16]): 34%; Emax (Rattus norvegicus [17]): 48%; EC50 (Rattus norvegicus [18]): 54 µM; EC50 (Rattus norvegicus [19]): 54 µM; EC50 (Rattus norvegicus [20]): 12.7 µM; EC50 (Rattus norvegicus [21]): 21.4 µM; Emax (Rattus norvegicus [22]): 104%; Emax (Rattus norvegicus [9]; rat, in vitro): 100%; Emax (Rattus norvegicus [23]): 94%
